Values belong to the compound of their own block, whether it stands above or below them. The source made the active and inactive calls. The calls are words filed in the database; no cut-off is given here.
Experiments:
[1] = biological target: T1, Sonic hedgehog protein (Homo sapiens, UniProt Q15465); experiment: Binding affinity to N-terminal Shh by surface plasmon resonance assay
Procedure, shortened: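 SPR (Biacore T100) at 25 °C; ShhN amine-coupled to CM4 chip at 10 µg/mL in 10 mM sodium acetate pH 5.5 (1000–1200 RU), underivatized reference surface. Running/sample buffer 0.01 M HEPES pH 7.4, 0.15 M NaCl, 0.05% P20, 5% DMSO; compounds serially diluted 0.78–25 µM, 2 min injections at 80 µL/min; double referencing plus DMSO solvent correction.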

[2] = biological target: Sonic hedgehog protein (Mus musculus) (UniProt Q62226); experiment: Inhibition of N-palmitoylated Shh in mouse Shh Light2 cells after 30 hrs by firefly luciferase reporter gene assay; type: functional, cell-based; conditions: Shh Light II
Procedure, shortened: (§1)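 Shh-LIGHT2 (NIH3T3 with Gli-luciferase) cultured in DMEM/10% calf serum with G-418 and Zeocin, grown to confluence (~5–7 days); compounds added in DMEM with 0.5% calf serum, 30 h at 37 °C; pathway activity read as luminescence with Bright-Glo reagent.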

[3] = Cytotoxicity against mouse Shh Light2 cells assessed as cell viability; type: cell-based; conditions: shh light ii
Procedure, shortened: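 Shh-LIGHT2 (NIH3T3 with Gli-luciferase) grown in DMEM/10% calf serum with G-418 and Zeocin, plated and grown to confluence (~5–7 days); treated in DMEM with 0.5% calf serum for 30 h at 37 °C; viability read by CellTiter-Glo luminescence after 10 min at room temperature.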

[4] = biological target: Sonic hedgehog protein (Mus musculus) (UniProt Q62226); experiment: Inhibition of N-palmitoylated Shh in mouse Shh Light2 cells at > 30 uM after 30 hrs by firefly luciferase reporter gene assay; type: functional, cell-based; conditions: Shh Light II; procedure, shortened: as §1
[5] = biological target: Sonic hedgehog protein (Mus musculus) (UniProt Q62226); experiment: Inhibition of N-palmitoylated Shh in mouse Shh Light2 cells at 6.3 to 50 uM after 30 hrs by firefly luciferase reporter assay in presence of 3.6 uM Smo agonist purmorphamine; type: functional, cell-based; conditions: Shh Light II; procedure, shortened: as §1
[6] = biological target: Sonic hedgehog protein (Mus musculus) (UniProt Q62226); experiment: Inhibition of N-palmitoylated Shh in mouse Shh Light2 cells at 6.3 to 50 uM after 30 hrs by firefly luciferase reporter assay in presence of 100 nM Smo agonist SAG; type: functional, cell-based; conditions: Shh Light II; procedure, shortened: as §1
[7] = biological target: Sonic hedgehog protein (Mus musculus) (UniProt Q62226); experiment: Inhibition of N-terminal Shh-induced differentiation in mouse C3H10T1/2 cells assessed as inhibition of alkaline phosphatase induction; type: cell-based; conditions: C3H 10T1/2
[8] = biological target: Sonic hedgehog protein (Mus musculus) (UniProt Q62226); experiment: Inhibition of N-terminal Shh-induced differentiation in mouse C3H10T1/2 cells assessed as inhibition of alkaline phosphatase induction in presence of 3.6 uM purmorphamine; type: cell-based; conditions: C3H 10T1/2
[9] = biological target: T1, Sonic hedgehog protein; experiment: Inhibition of N-terminal N-palmitoylated Shh-mediated Gli2 transcription in human keratinocytes at 100 uM after 30 hrs by real-time quantitative PCR analysis; type: cell-based
[10] = biological target: T1, Sonic hedgehog protein; experiment: Inhibition of N-terminal N-palmitoylated Shh-mediated Gli1 transcription in human keratinocytes after 30 hrs by real-time quantitative PCR analysis; type: cell-based
[11] = biological target: T1, Sonic hedgehog protein; experiment: Inhibition of N-terminal N-palmitoylated Shh-mediated Gli1 transcription in human keratinocytes after 30 hrs by real-time quantitative PCR analysis in presence of 3.6 uM Smo agonist purmorphamine; type: functional, cell-based
[12] = biological target: T1, Sonic hedgehog protein; experiment: Inhibition of N-terminal N-palmitoylated Shh-mediated Gli1 transcription in human keratinocytes after 30 hrs by real-time quantitative PCR analysis in presence of 100 nM Smo agonist SAG; type: functional, cell-based
[13] = biological target: T1, Sonic hedgehog protein; experiment: Inhibition of N-terminal N-palmitoylated Shh-mediated Gli2 transcription in human keratinocytes after 30 hrs by real-time quantitative PCR analysis in presence of 3.6 uM Smo agonist purmorphamine; type: functional, cell-based
[14] = biological target: T1, Sonic hedgehog protein; experiment: Inhibition of N-terminal N-palmitoylated Shh-mediated Gli2 transcription in human keratinocytes after 30 hrs by real-time quantitative PCR analysis in presence of 100 nM Smo agonist SAG; type: functional, cell-based
[15] = biological target: T1, Sonic hedgehog protein; experiment: Inhibition of Shh-mediated Gli1 mRNA transcription in human synthetic skin by real-time quantitative PCR analysis
[16] = biological target: T1, Sonic hedgehog protein; experiment: Inhibition of Shh-mediated Gli2 mRNA transcription in human synthetic skin by real-time quantitative PCR analysis
[17] = biological target: Sonic hedgehog protein (Mus musculus) (UniProt Q62226); experiment: Inhibition of Shh in MEF deficient in ptch1 gene assessed as beta-galactosidase activity at 1.56 to 25 uM after 30 mins by luminometry; conditions: in the assay text read “30 hrs” for “30 mins”
Procedure, shortened: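 Ptc1−/− mouse embryonic fibroblasts carrying β-galactosidase construct, grown in DMEM/10% FBS to confluence (3–4 days, 37 °C); compounds in DMEM/0.5% FBS for 30 h; Beta-Glo reagent added with 30 min gentle agitation at room temperature, then luminescence read.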

[18] = biological target: Smoothened homolog (Mus musculus) (UniProt P56726); experiment: Displacement of BODIPY-cyclopamine from Smo expressed in HEK293T cells after 30 mins; conditions: HEK-293T
Chain of Smoothened homolog (Mus musculus) (P56726 whole entry, looked up): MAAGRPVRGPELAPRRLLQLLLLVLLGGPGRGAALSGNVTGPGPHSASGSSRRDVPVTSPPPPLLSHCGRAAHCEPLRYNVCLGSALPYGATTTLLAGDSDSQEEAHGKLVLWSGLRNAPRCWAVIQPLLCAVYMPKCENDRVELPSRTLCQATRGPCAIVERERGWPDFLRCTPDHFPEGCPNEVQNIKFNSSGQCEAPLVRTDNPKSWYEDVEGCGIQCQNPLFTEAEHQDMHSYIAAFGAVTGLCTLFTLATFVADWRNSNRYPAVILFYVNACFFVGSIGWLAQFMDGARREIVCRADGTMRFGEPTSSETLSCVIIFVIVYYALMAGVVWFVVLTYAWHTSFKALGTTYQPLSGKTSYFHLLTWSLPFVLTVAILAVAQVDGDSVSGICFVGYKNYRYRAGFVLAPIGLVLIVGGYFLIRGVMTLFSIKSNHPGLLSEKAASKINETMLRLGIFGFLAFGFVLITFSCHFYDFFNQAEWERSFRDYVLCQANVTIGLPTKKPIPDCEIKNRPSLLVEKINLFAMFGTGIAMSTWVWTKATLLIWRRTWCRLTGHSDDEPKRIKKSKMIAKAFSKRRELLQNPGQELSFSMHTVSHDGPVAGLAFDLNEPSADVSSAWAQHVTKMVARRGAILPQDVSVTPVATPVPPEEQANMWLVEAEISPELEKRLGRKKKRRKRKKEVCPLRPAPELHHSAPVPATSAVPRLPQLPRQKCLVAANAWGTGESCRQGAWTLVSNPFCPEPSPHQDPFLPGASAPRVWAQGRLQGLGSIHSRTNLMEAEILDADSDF

[19] = biological target: Sonic hedgehog protein (Mus musculus) (UniProt Q62226); experiment: Inhibition of N-palmitoylated Shh in mouse Shh Light2 cells at 6.25 uM after 30 hrs by firefly luciferase reporter gene assay; type: functional, cell-based; conditions: Shh Light II
Procedure, shortened: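 Shh-LIGHT2 (NIH3T3 carrying Gli-luciferase reporter) grown to confluence over about 5-7 days in DMEM, 10% calf serum, G-418 and Zeocin at 37 °C. Treated in DMEM with 0.5% calf serum for 30 h. Readout by luminescence with Bright-Glo. Parallel identically treated wells read with CellTiter-Glo after 10 min at room temperature.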

[20] = biological target: Sonic hedgehog protein (Mus musculus) (UniProt Q62226); experiment: Inhibition of Shh in MEF deficient in ptch1 gene assessed as beta-galactosidase activity at 6.6 uM after 30 hrs by luminometry

T1 sequence (Q15465 24-197 limits assumed): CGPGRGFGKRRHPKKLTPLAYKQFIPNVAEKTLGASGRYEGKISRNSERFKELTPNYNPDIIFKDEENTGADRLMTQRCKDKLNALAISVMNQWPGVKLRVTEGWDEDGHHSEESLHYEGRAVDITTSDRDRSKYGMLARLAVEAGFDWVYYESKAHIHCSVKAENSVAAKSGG

Kd [1]: 3.1 µM | inhibition [2]: Dose-dependent effect | inhibition [4]: Active | inhibition [5]: Active | inhibition [6]: Active | inhibition [7]: Active | inhibition [8]: inactive | inhibition [9]: Active | inhibition [10]: Active | Activity [11]: inactive | Activity [12]: inactive | Activity [13]: inactive | Activity [14]: inactive | inhibition [15]: Active | inhibition [16]: Active | inhibition [17]: inactive | Activity [18]: inactive
Structure (SMILES): O=C(C[C@@H]1C/C=C/CCC(=O)O[C@H](c2ccccc2)CNC1=O)NCc1ccc(Cl)cc1 [ROBOTNIKININ]
Activity [3]: Non-toxic

Structure (SMILES): CC1=C2C[C@H]3[C@@H](CC=C4C[C@@H](O)CC[C@@]43C)[C@@H]2CC[C@]12O[C@@H]1C[C@H](C)CN[C@H]1[C@H]2C
inhibition [19]: Active | inhibition [20]: Active

Activity [1]: Dose-dependent effect | inhibition [2]: Active
Structure (SMILES): C[C@H]1COC(=O)[C@@H](N)CC/C=C/C[C@@H](CC(=O)N(CCO)Cc2ccccc2)C(=O)N1
Activity [3]: Non-toxic

— ChEMBL document CHEMBL1212710, “A small molecule that binds Hedgehog and blocks its signaling in human cells” (Nat Chem Biol, 2009)
